pIC50: −log10 of the molar value. “And” between values parts separate entries of the source, which are not always exact repeats. Identical values can stand only once. The source made the active and inactive calls. The calls are words filed in the database; no cut-off is given here.
Tests used:
[1] = tested on: Human immunodeficiency virus 1; test: Antiviral activity against HIV1 virus-like particles harboring wild type reverse transcriptase infected in human U2OS cells after 24 hrs by Renilla luciferase assay; format: functional, organism-based; settings: for pIC50: read-out: IC50
How it was run: (§1)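 U2OS cells seeded 5 × 10^4 per well, infected next day with HIV-1 VLPs carrying wt or mutant RT at MOI 0.01 with polybrene 6 μg/mL plus compound; 1 h at 37 °C, washed, compound-containing media 24 h, then compound-free media 24 h. Lysate Gluc activity (Renilla luciferase reagent) normalised to protein.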

[2] = Cytotoxicity against human U2OS cells assessed as reduction of cell viability after 48 hrs; format: cell-based
How it was run: (§2)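 Impedance-based real-time viability: U2OS (3.5 × 10^3) or TZM-bl (8.5 × 10^3) cells seeded on electrode plates, compounds in DMSO added 24 h later (final DMSO 0.5%), cell index recorded over a further 48 h. CC50 = concentration lowering cell index by 50% relative to DMSO-only cells.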

[3] = Cytotoxicity against human TZM-bl cells assessed as reduction of cell viability after 48 hrs; format: cell-based; how it was run: as §2
[4] = tested on: Human immunodeficiency virus 1; test: Antiviral activity against HIV1 virus-like particles harboring wild type reverse transcriptase infected in human U2OS cells assessed as remaining viral activity at 50 uM after 24 hrs by Renilla luciferase assay relative to control; format: functional; how it was run: as §1
[5] = target: Human immunodeficiency virus type 1 reverse transcriptase (Human immunodeficiency virus 1) (UniProt Q72547); test: (§3) Inhibition of recombinant HIV1 reverse transcriptase using 234-nt long RNA/18-mer DNA oligonucleotide as template/primer assessed as remaining activity at 200 uM preincubated for 15 mins followed by incubation with template/primer for 40 mins by liquid scintillation counting in presence of alpha[P33]-dCTP relative to control
[6] = target: Human immunodeficiency virus type 1 reverse transcriptase (Human immunodeficiency virus 1) (UniProt Q72547); test: as §3, with “50” for “200”
[7] = target: Human immunodeficiency virus type 1 reverse transcriptase (Human immunodeficiency virus 1, UniProt Q72547); test: (§4) Inhibition of HIV1 reverse transcriptase using 234-nt long RNA/18-mer DNA oligonucleotide as template/primer preincubated for 15 mins followed by incubation with template/primer for 40 mins by liquid scintillation counting in presence of alpha[P33]-dCTP; settings: for pIC50: read-out: IC50
[8] = (§5) Cytotoxicity against human U2OS cells assessed as cell viability at 50 uM after 48 hrs relative to control; format: cell-based; settings: U2OS cells, read-out: Activity
How it was run: (§6)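 U2OS cells seeded at 3.5 × 10^3 on electrode plates; after 24 h compound added at a single concentration (final DMSO 0.5%) and impedance cell index followed for 48 h. Graded against DMSO-treated cells: >50% reduction toxic, 20-50% moderately toxic, ≤20% non-toxic.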

[9] = tested on: Human immunodeficiency virus 1; test: Antiviral activity against HIV1 virus-like particles harboring wild type reverse transcriptase infected in human U2OS cells assessed as remaining viral activity at 5 uM after 24 hrs by Renilla luciferase assay relative to control; format: functional; how it was run: as §1
[10] = tested on: Human immunodeficiency virus 1; test: Antiviral activity against HIV1 virion infected in human TZM-bl cells after 48 hrs by firefly luciferase assay; format: functional, organism-based; settings: for pIC50: Human immunodeficiency virus 1, TZM-bl, 48 h, read-out: IC50
How it was run: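 TZM-bl cells (LTR-driven firefly luciferase), 5 × 10^4 per well, infected next day with ACH-2-derived HIV-1 stock (PMA-induced; 30 ng p24 per well) plus compound for 2 h at 37 °C; medium then replaced with compound-containing medium for 48 h.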

[11] = tested on: U2OS; test: as §5; format: cell-based; settings: u2os, 48 h, 50 µM; how it was run: as §6
[12] = tested on: U2OS; test: (§7) Cytotoxicity against human U2OS cells assessed as cell viability at 5 uM after 48 hrs relative to control; format: cell-based; settings: u2os, 48 h, 5 µM; how it was run: as §6
[13] = target: Human immunodeficiency virus type 1 reverse transcriptase (Human immunodeficiency virus 1) (UniProt Q72547); test: as §4
[14] = tested on: Human immunodeficiency virus 1; test: Antiviral activity against HIV1 virus-like particles harboring reverse transcriptase K103N mutant infected in human U2OS cells after 24 hrs by Renilla luciferase assay; format: functional, organism-based; how it was run: as §1
[15] = tested on: Human immunodeficiency virus 1; test: Antiviral activity against HIV1 virus-like particles harboring reverse transcriptase Y181C mutant infected in human U2OS cells after 24 hrs by Renilla luciferase assay; format: functional, organism-based; how it was run: as §1
[16] = tested on: Human immunodeficiency virus 1; test: Antiviral activity against HIV1 virus-like particles harboring reverse transcriptase K103N/Y181C double mutant infected in human U2OS cells after 24 hrs by Renilla luciferase assay; format: functional, organism-based; how it was run: as §1
[17] = Selectivity index, ratio of CC50 for human U2OS cells to IC50 for HIV1 virus-like particles infected in U2OS cells; format: functional
[18] = Selectivity index, ratio of CC50 for human TZM-bl cells to IC50 for HIV1 virion […]; format: functional
[19] = as §7; format: cell-based; settings: U2OS cells, read-out: Activity; how it was run: as §6
[20] = tested on: Human immunodeficiency virus 1; test: Selectivity ratio of IC50 for HIV1 virus-like particles harboring reverse transcriptase K103N/Y181C double mutant to IC50 for HIV1 virus-like particles harboring wild type reverse transcriptase; format: functional
[21] = tested on: Human immunodeficiency virus 1; test: Potency index, ratio of nevirapine IC50 to compound IC50 for HIV1 virus-like particles infected in human U2OS cells; format: functional
[22] = Human immunodeficiency virus 1, U2OS, 24 h

Row | Structure (SMILES) | CC50 at 48 h [2] [µM] | pIC50 [1, 22] | Activity [4] [%] | Activity [5] | Activity [6] | pIC50 [7] | viability at 48 h, 50 µM [8] [%] | other results
1 | Cc1ccc(Nc2nc(Nc3ccc(C)cc3)nc(Nc3ccc(C)cc3)n2)cc1 | > 50 |  |  |  |  |  |  | IC50 ([1]; u2os): Not Active; CC50 at 48 h [3]: > 50 µM
2 | CCOC(=O)c1[nH]c2ccc(F)cc2c1NC(=O)NC1CCCCC1 | > 50 | < 4.30 | 84 | 42% | 81% | < 4.30 | 103 | 
3 | Cc1ccnc2c1NC(=O)c1cccnc1N2C1CC1 [NEVIRAPINE] | > 100 |  |  | 9% | 13.7% |  |  | CC50 at 48 h [3]: > 100 µM; Activity [9]: 0.5%; pIC50 [10]: 7.59; Activity [11]: Non-toxic; Activity [12]: Non-toxic
4 | Cc1ccc(Nc2nc(N)nc(Nc3ccc(C)cc3)n2)cc1 | 42.2 | 5.60 |  |  |  | 3.94 |  | CC50 at 48 h [3]: 57 µM; inhibition [13]: Dose-dependent effect; pIC50 [10]: 5.25; Activity [14]: inactive; Activity [15]: inactive; Activity [16]: inactive; Ratio CC50/IC50 [17]: 17; Ratio CC50/IC50 [18]: 10
5 | Cc1ccccc1Nc1nc(N)nc(CN(C)Cc2ccc(F)cc2)n1 | > 50 | < 4.30 | 53 | 89% | 103% | < 3.70 | 84 | Activity [9]: 151%; viability at 48 h, 5 µM [19]: 96%
6 | Cc1ccc(Nc2nc(O)nc(Nc3ccc(C)cc3)n2)cc1 | > 12.5 | 7.17 |  |  |  | 4.26 |  | CC50 at 48 h [3]: > 12.5 µM; pIC50 [10]: 6.80; Activity [14]: inactive; Activity [15]: inactive; pIC50 ([16]; Human immunodeficiency virus 1, U2OS): 5.10; Ratio IC50 [20]: >100
7 | Nc1nc(COC(=O)c2c[nH]c3ccccc23)nc(Cc2ccc(F)cc2)n1 | > 50 | < 4.30 | 118 | 87% | 86% | < 3.70 | 101 | 
8 | Cc1c(CCC(=O)NCC(=O)NCC(=O)O)c(=O)oc2c(C)c(O)ccc12 | > 50 | < 4.30 | 94 | 93% | 92% | < 3.70 | 99 | 
9 | O=C1NC(=S)N(CCC2=CCCCC2)C(=O)/C1=C\NCCO | > 50 | < 4.30 | 54 | 78% | 92% | < 3.70 | 98 | 
10 | c1coc(CNc2nc(NCc3ccco3)c3nc(NCc4ccco4)[nH]c3n2)c1 | > 50 | < 4.30 | 104 | 102% | 92% | < 3.70 | 116 | 
11 | COc1ccc(Nc2nc(Nc3ccc(OC)cc3)nc(NC3CCCC3)n2)cc1 | > 50 | < 5.30 | 30 | 98% | 94% | < 3.70 | 67 | Activity [9]: 94%; viability at 48 h, 5 µM [19]: 87%
12 | CNc1nc(Nc2ccc(C)cc2)nc(Nc2ccc(C)cc2)n1 | > 5 | < 5.30 |  | 79% and 82% | 85% and 86% | < 3.70 | 46 | Activity [9]: 84% and 80%; Activity [11]: 40%; viability at 48 h, 5 µM [19]: 96%; Activity [12]: 91%
13 | Cc1ccc2[nH]c(=O)c(CN(CCCO)C(=S)NC[C@@H]3CCCO3)cc2c1 | > 50 | < 4.30 | 68 | 108% | 98% | < 3.70 | 108 | 
14 | Cc1ccc(Nc2nc(NCC3CCCO3)nc(Nc3ccc(C)cc3)n2)cc1 (single isomer, unassigned; isomer 2) |  |  |  |  |  |  |  | pIC50 ([1]; u2os): 4.49; CC50 at 48 h [3]: > 50 µM
15 | Cc1ccc(Nc2nc(NCC3CCCO3)nc(Nc3ccc(C)cc3)n2)cc1 (stereo in doubt; 8(n.p)) [listing 1 of 2 here] |  |  | 5.2 |  |  | 3.98 | 66 | pIC50 ([1]; u2os): 6.48; Activity [9]: 20%; viability at 48 h, 5 µM [19]: 90%
16 | CCCn1c(NCCN(CC)CC)nc2c1c(=O)[nH]c(=O)n2C | > 50 | < 4.30 | 128 | 103% | 89% | < 3.70 | 101 | 
17 | Cc1ccc(Nc2nc(NCC3CCCO3)nc(Nc3ccc(C)cc3)n2)cc1 (stereo in doubt; 8) | > 50 |  |  |  |  |  |  | pIC50 ([1]; u2os): 4.80; IC50 [7]: Not Active; IC50 ([10]; tzm-bl): Not Active; Ratio IC50 [21]: 10
18 | Cc1ccc(Nc2nc(NCC3CCCO3)nc(Nc3ccc(C)cc3)n2)cc1 (stereo in doubt; 8(n.p)) [listing 2 of 2 here] |  |  |  | 53% | 59% |  |  | 
19 | Cc1ccccc1Nc1nc(Cn2ccc(C(F)(F)F)cc2=O)nc(=N)[nH]1 | > 50 | < 4.30 | 101 | 89% | 88% | < 3.70 | 105 | 
20 | Cc1ccc(Nc2nc(COc3ccc(Cl)cc3)nc(=N)[nH]2)cc1 | > 50 | < 4.30 | 82 | 86% | 79% | < 3.70 | 76 | Activity [9]: 125%; viability at 48 h, 5 µM [19]: 93%
21 | Cc1ccc(Nc2nc(NCC3CCCO3)nc(NCC3CCCO3)n2)cc1 (stereo not drawn) | > 50 |  |  |  |  |  |  | IC50 ([1]; u2os): Not Active; CC50 at 48 h [3]: > 50 µM
22 | Cc1ccc(Nc2nc(NCC3CCCO3)nc(Nc3ccc(C)cc3)n2)cc1 (single isomer, unassigned; isomer 1) |  |  |  |  |  |  |  | pIC50 ([1]; u2os): 4.74
23 | Cc1ccc(Nc2nc(N)nc(COC(=O)c3cnc4ccccc4n3)n2)cc1 | > 50 | < 4.30 | 75 | 54% | 82% | < 3.70 | 103 | 
24 | Nc1c(NCCO)cc(Nc2ccccc2)c2c1C(=O)c1ccccc1C2=O | > 5 | < 5.30 |  | 66% | 90% | < 3.70 | 42 | Activity [9]: 111%; viability at 48 h, 5 µM [19]: 99%
